Source: PubChem BioAssay (The Scripps Research Institute Molecular Screening Center)
This is a sample that favours compounds with a hit; in the whole collection about 1% have one here.
PME-1 inh – blocks human protein phosphatase methylesterase 1; inhibition, % at 5.9 µM; recombinant PME-1, FP-Rh probe fluorescence polarization; hit rate 0.53% among 320,000;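 active = inhibition above the campaign mean of all compounds plus 3 SD, cut at about 26% in these data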;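 note: competitive labeling of PME-1 active site by serine hydrolase directed probe; 0% = PME-1 with DMSO and 100% = wells lacking PME-1 enzyme; inhibitors block probe labeling so polarization falls and inhibition rises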
LYPLA2 inh – counter-screen for PME1 inhibitors: inhibitors of human LYPLA2; recombinant LYPLA2, FP-Rh probe fluorescence polarization; inhibition, % at 5.9 µM; O95372; hit rate 0.38% among 320,000; AID 2177;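 active = inhibition above the screen-wide mean plus 3 SD, limit set per campaign, cut at about 26% in these data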;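 note: 0% = LYPLA2 with DMSO and 100% = wells lacking LYPLA2 enzyme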
Target sequence (O95372 whole entry, looked up): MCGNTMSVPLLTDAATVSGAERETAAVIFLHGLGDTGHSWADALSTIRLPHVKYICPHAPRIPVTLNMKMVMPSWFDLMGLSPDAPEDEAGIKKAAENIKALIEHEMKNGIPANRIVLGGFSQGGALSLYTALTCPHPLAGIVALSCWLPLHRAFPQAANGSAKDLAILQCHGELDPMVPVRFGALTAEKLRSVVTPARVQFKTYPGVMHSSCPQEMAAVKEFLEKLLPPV
LYPLA1 inh – blocks human lysophospholipase 1, a PME1 counter-screen. O75608. recombinant LYPLA1, FP-Rh probe fluorescence polarization. inhibition, % at 5.9 µM. hit rate 0.16% among 320,000. AID 2174;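 active = inhibition above the mean of all tested compounds plus 3 SD, set per campaign, cut at about 14% in these data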;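 note: inhibitors block serine hydrolase probe labeling of LYPLA1 so polarization falls; 0% = enzyme with DMSO and 100% = wells lacking LYPLA1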
Target sequence (O75608 whole entry, looked up): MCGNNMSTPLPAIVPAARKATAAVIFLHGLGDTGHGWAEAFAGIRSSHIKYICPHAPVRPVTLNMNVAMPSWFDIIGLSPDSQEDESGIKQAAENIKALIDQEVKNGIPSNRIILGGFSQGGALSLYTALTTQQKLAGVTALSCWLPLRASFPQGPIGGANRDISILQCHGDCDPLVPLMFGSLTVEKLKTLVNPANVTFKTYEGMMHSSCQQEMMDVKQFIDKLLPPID
procasp3 activ – activators of human procaspase-3; recombinant procaspase-3 D3A, Ac-DEVD-pNA absorbance 405 nm; AID 463141; hit rate 0.11% among 330,000; activation, % at 8.5 µM;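 active = activation above the mean of all tested compounds plus 3 SD, cut at about 21% in these data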;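 note: 0% = DMSO alone and 100% = DMSO wells spiked with extra 5 µM PC-3 D3A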
Target sequence (P42574 whole entry D9A/D28A/D175A): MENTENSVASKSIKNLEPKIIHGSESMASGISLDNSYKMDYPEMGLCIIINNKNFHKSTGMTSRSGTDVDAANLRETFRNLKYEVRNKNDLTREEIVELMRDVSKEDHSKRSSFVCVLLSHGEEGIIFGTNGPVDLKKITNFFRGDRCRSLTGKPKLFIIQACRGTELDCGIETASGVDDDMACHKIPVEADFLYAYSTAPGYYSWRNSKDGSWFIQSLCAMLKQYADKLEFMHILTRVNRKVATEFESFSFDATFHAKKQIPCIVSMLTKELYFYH
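Assay system – Procaspase-3 D3A mutant · Benchmarks – DMSO low control, extra-enzyme high control · Technique – 405 nm absorbance of p-nitroaniline, reads at 0 and 120 min · Doses – 8.5 µM nominal · Measure – % activation between DMSO and enzyme-spiked controls · Also added – Ac-DEVD-pNA chromogenic peptide substrate · Schedule – 1 h compound preincubation, 2 h substrate hydrolysis at 25 °C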
Fam108B inh – blocks mouse Fam108B hydrolase in RBBP9 counter-screen. recombinant Fam108B, FP-Rh probe fluorescence polarization. inhibition, % at 9.51 µM. hit rate 0.33% among 300,000. AID 1947;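 active = inhibition above the screen mean inhibition plus 3 SD, computed separately per campaign, cut at about 18% in these data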;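 note: inhibitors lower polarization as less probe binds the enzyme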
proCasp7 act – counter-screen: procaspase-7 (human) activation; P55210; recombinant procaspase-7, Ac-DEVD-pNA absorbance 405 nm; D23A/D198A/D206A triple mutant, cannot self-cleave; scale: DMSO 0, 5 µM enzyme 100; activation, % at 8.5 µM; hit rate 0.093% among 330,000;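 active = percent activation above the screen-wide mean plus 3 SD, cut at about 25% in these data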
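Test system: Procaspase-7 triple mutant (PC-7 D3A). Also added: Ac-DEVD-pNA substrate, 400 µM as added. Schedule: 1 h enzyme–compound preincubation and 2 h substrate reaction, both 25 °C. Signal: p-Nitroaniline absorbance at 405 nm, read at 0 and 120 min. Control set: low DMSO alone, high DMSO plus 5 µM PC-7.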
Fam108b inh conf – Fam108b (mouse) hydrolase inhibition, confirmation assay; shares compounds with Fam108B inh; recombinant Fam108b, FP-Rh probe fluorescence polarization; inhibition, % at 9.51 µM; hit rate 44% among 930; AID 1978;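 active = inhibition above a limit from the primary screen, the mean over all compounds plus 3 SD, cut at about 19% in these data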;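 note: 0% = median of active Fam108b wells and 100% = catalytically dead S170A mutant; inhibitors free the probe so polarization falls as inhibition rises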
Fam108b ABPP HTS – inhibits mouse Fam108b in gel-based ABPP; shares compounds with Fam108B inh; recombinant Fam108b, fluorophosphonate probe; inhibition, % at 20 µM; hit rate 44% among 260; AID 588649; in the data active = inhibition above about 40%
An asterisk follows results filed as active; · = not tested or not shown.

SMILES | PME-1 inh | LYPLA2 inh | LYPLA1 inh | procasp3 activ | Fam108B inh | proCasp7 act | Fam108b inh conf | others
COc1ccc2c(Cl)c(C(=O)N/N=C/c3c(C)[nH]c4ccccc34)sc2c1 | 32* | -11 | -11 | -3 | 33* | 2 | 21*
O=C(Nc1cccc(Cl)c1)Nc1sccc1-c1nc2ccccc2s1 | 3 | -30 | -22 | -15 | 27* | -19 | 20*
N#CCCN(C(=O)COC(=O)CCc1nc2ccccc2c(=O)[nH]1)c1ccccc1F | -2 | -4 | 0 | 5 | · | 6 | ·
COc1ccc(C(=O)NC(=S)Nc2ccc(CN3CCOCC3)cc2)cc1 | 0 | 10 | 4 | 5 | 0 | 6 | ·
COCc1ccc(C(=O)N2CCCC(C(=O)c3ccc(Cl)cc3C)C2)o1 (stereo not given) | 2 | 7 | -2 | -4 | -2 | 12 | ·
NS(=O)(=O)c1ccc(CCNC(=O)C(=O)C2C(=O)Nc3ccccc32)cc1 (stereo not given) | 2 | 2 | 1 | 13 | 2 | -8 | ·
CCC(C)[C@H](NC(=O)NCCCn1ccnc1)C(=O)OC (stereo not given in full) | 9 | 3 | 6 | -2 | -1 | 0 | ·
COc1ccc(NC(=O)CSc2nc3ccccc3nc2N2CCCC2)cc1 | -3 | -5 | -1 | 2 | -1 | 1 | ·
CCOC(=O)c1ccc2c(c1)C1C=CCC1C(C(=O)O)N2 (stereo not given) | -24 | 4 | -8 | -7 | 56* | 0 | 33* | Fam108b ABPP HTS=0
Cc1cccc(N2CCN(C(=O)c3ccc(Cl)c(NC4=NC5CS(=O)(=O)CC5S4)c3)CC2C)c1 (stereo not given) | -2 | -4 | -1 | 2 | -6 | 5 | ·
O=C(NCCO)C(=O)NCC1OCCCN1S(=O)(=O)c1ccc2c(c1)OCCO2 (stereo not given) | 0 | -1 | -3 | 7 | 0 | 2 | ·
CC(OC(=O)CCCNC(=O)c1ccc(Cl)cc1)C(=O)N(C)Cc1ccccc1 (stereo not given) | 6 | 4 | 1 | -2 | 1 | -3 | ·
Cc1nn(-c2ccccc2)c2sc(C(=O)O)cc12 | 0 | 0 | 4 | -5 | -3 | 5 | ·
Cn1c(=O)c(Nc2ccc(O)cc2)c2c3c(cccc31)C(=O)c1ccccc1-2 | 36* | 10 | 6 | -1 | 23* | -6 | 22*
CN(C)c1ccc(C=NN2C(=S)SC(C)(C)C2N(O)C(=O)Nc2ccc([N+](=O)[O-])cc2)cc1 (stereo not given) | · | · | · | · | · | · | · | Fam108b ABPP HTS=95*
CCSc1nnc(NC(=O)CSc2nnc(C)c(=O)n2N)s1 | -5 | -8 | -6 | 1 | -1 | 0 | ·
COc1cccc(/C=N/Nc2nc(Nc3ccc([N+](=O)[O-])cc3)nc(N3CCCC3)n2)c1O | 5 | -23 | -14 | -4 | 25* | 3 | 31*
Cc1nc2c(C(=O)NCc3ccccc3Cl)c[nH]n2c(=O)c1Cl | 13 | 2 | -2 | 3 | -1 | 2 | ·
COc1ccccc1NC(=O)Nc1ccc(NC(=O)c2ccccc2O)cc1 | 0 | 0 | -12 | -2 | 21* | -1 | -2
CCN(CC)S(=O)(=O)c1cc(C(=O)OCC(=O)NC2CCCc3ccccc32)ccc1C (stereo not given) | 23 | -6 | -3 | 3 | 1 | 2 | ·
O=C(Nc1ccccc1)Nc1sccc1-c1nc2ccccc2s1 | -14 | -23 | -21 | -9 | 12 | -14 | ·
COc1ccc(Nc2nc(-c3cccs3)nc3ccccc23)cc1 | 18 | 0 | -2 | -3 | 28* | 9 | -11
O=C1C(Cl)=C(Nc2ccc3cn[nH]c3c2)C(=O)c2ccccc21 | 29* | 15 | 0 | -17 | 20* | -23 | 31* | Fam108b ABPP HTS=70*
CN(C)c1ccc(/C=N/N2C(=S)SC(C)(C)C2N(O)C(=O)Nc2ccc([N+](=O)[O-])cc2)cc1 (stereo not given) | 5 | 4 | -3 | 12 | 33* | -2 | 100*
CCOc1ccc2nc(N3C(=O)/C(=C/c4ccccc4)NC3=S)sc2c1 | 23 | -6 | 6 | 2 | 20* | 0 | 12
SMILES | PME-1 inh | LYPLA2 inh | LYPLA1 inh | procasp3 activ | Fam108B inh | proCasp7 act | Fam108b inh conf | others
O=c1c2cc(O)c(O)cc2oc2cc(O)c(C3OC(CO)C(O)C(O)C3O)c(O)c12 (stereo not given) | -8 | 1 | 2 | 5 | 2 | 6 | ·
CN(Cc1c(C(=O)N/N=C/c2cccs2)nnn1-c1nonc1N)c1ccccc1 | 1 | 2 | -2 | 8 | -2 | -3 | ·
N=c1oc2cc(O)ccc2cc1C(=O)Nc1ccc(Cl)cc1 | 3 | 2 | 9 | 0 | 22* | 4 | -5
COc1ccc(NC(=O)c2ccccc2F)cc1Cl | -1 | -7 | -4 | 4 | 0 | 9 | ·
Cc1nc(N2CCN(Cc3nc4ccccc4[nH]3)CC2)c2oc3ccccc3c2n1 | -6 | 5 | -1 | 4 | 1 | -1 | ·
COc1ccc(Nc2nc(N)c(C(=O)c3ccc(F)cc3)s2)cc1 | 11 | 1 | -1 | -29 | 50* | -20 | -4
Cc1ccc(-n2[nH]c(C)c(/C=N/Nc3ccc([N+](=O)[O-])cc3[N+](=O)[O-])c2=O)cc1C | 30* | 15 | 6 | -3 | 25* | -9 | 12
S=c1[nH]c(-c2ccccc2)cn1/N=C/c1ccccc1Br | 10 | -3 | -1 | -3 | 6 | -9 | ·
CCCn1c(=N)n(CC(=O)c2ccc([N+](=O)[O-])cc2)c2ccccc21 | 14 | 3 | 4 | -3 | 24* | -26 | 2
COC(=O)[C@@]12CCCCN1[C@H](c1ccc(-c3ccc(F)cc3)c(OC)c1)[C@@H]1C(=O)N(C)C(=O)[C@@H]12 | -2 | -2 | -4 | 4 | -3 | 3 | ·
O=C(O)c1cccc(-n2cccc2/C=C/[N+](=O)[O-])c1 | -13 | 3 | -2 | -8 | 25* | -9 | 1
COc1ccc2c(c1)cc(C(=O)N/N=C/c1c(O)c(C(=O)O)cc3ccccc13)n2C | 49* | 13 | 4 | -26 | 43* | -57 | 17
CCOc1ccc(NCC(=O)N/N=C/C=C/c2ccccc2)cc1 | 6 | -6 | -4 | -11 | 3 | -7 | ·
COCCC1CCCCN1C(=O)c1cc(COc2ccc(-n3cncn3)cc2)on1 (stereo not given) | 4 | -4 | -2 | -3 | -2 | -3 | ·
COC(=O)N/N=C/c1cn(CCOc2cccc(OC)c2)c2ccccc12 | 4 | 14 | 4 | 0 | -1 | 15 | ·
Cn1cc(Br)c(-c2cccc(NC(=O)CCC(=O)O)c2)n1 | -2 | -2 | 2 | 3 | 2 | 5 | ·
COc1ccccc1N(CC(=O)Nc1cc(C)on1)S(=O)(=O)c1cccc(C(F)(F)F)c1 | 7 | 3 | -1 | 2 | · | 7 | ·
Cc1cccc2cc3c(N)c(C(=O)Nc4ccc(N5CCOCC5)cc4)sc3nc12 | 21 | 1 | -1 | 2 | 20* | -5 | 2
